Laboratory results: ChEMBL document CHEMBL1142940, “Use of simple docking methods to screen a virtual library for heteroactivators of cytochrome P450 2C9” (J Med Chem, 2007)
Several values for one entry are separate records, joined by “and”; a condition that tells them apart may be missing. Identical values can stand only once.

Legend:
CYP2C9 [1] = molecular target: T1, CYP2C9 (Homo sapiens, UniProt P11712); test: (§1) Activation of human CYP2C9 assessed as (S)-Flurbiprofen hydroxylation; format: ADME; parameters: concentration or dose not given beside the values; details: probe (S)-flurbiprofen
In short: (§2)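 Reconstituted CYP2C9 (5 pmol) in 0.2 mL incubations with 20 μM (S)-flurbiprofen held constant, 50 mM potassium phosphate pH 7.4, 37 °C for 20 min. Test compounds diluted in DMSO (1% final in all reactions, controls included), screened on a log scale from 0.001–1000 μM depending on solubility. 4′-OH flurbiprofen formation measured after quench. Triplicate reactions.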

Cytochrome P450 2C9 [2] = molecular target: T2, Cytochrome P450 2C9 (Homo sapiens, UniProt P11712); test: Activation of human CYP2C9 assessed as (S)-Flurbiprofen hydroxylation; parameters: concentration or dose not given beside the values
CYP2C9 [3] = molecular target: T1, CYP2C9; test: Inhibition of human CYP2C9 assessed as (S)-Flurbiprofen hydroxylation at 100 uM; format: ADME; details: probe (S)-flurbiprofen; in short: as §2
CYP2C9 [4] = molecular target: T1, CYP2C9; test: Inhibition of human CYP2C9 assessed as (S)-Flurbiprofen hydroxylation at 1 uM; format: ADME; details: probe (S)-flurbiprofen
In short: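 Reconstituted CYP2C9 (5 pmol) in 0.2 mL incubations with 20 μM (S)-flurbiprofen held constant, in 50 mM potassium phosphate pH 7.4. Run at 37 °C for 20 min, then quenched, and 4′-OH flurbiprofen formation measured. Test compounds were dosed from DMSO on a log scale, with 1% DMSO final in all reactions, in triplicate. Activity is reported as % change versus control.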

Cytochrome P450 2C9 [5] = molecular target: T2, Cytochrome P450 2C9; test: as §1; format: ADME; parameters: concentration or dose not given beside the values; in short: as §2

T1 sequence (P11712 whole entry): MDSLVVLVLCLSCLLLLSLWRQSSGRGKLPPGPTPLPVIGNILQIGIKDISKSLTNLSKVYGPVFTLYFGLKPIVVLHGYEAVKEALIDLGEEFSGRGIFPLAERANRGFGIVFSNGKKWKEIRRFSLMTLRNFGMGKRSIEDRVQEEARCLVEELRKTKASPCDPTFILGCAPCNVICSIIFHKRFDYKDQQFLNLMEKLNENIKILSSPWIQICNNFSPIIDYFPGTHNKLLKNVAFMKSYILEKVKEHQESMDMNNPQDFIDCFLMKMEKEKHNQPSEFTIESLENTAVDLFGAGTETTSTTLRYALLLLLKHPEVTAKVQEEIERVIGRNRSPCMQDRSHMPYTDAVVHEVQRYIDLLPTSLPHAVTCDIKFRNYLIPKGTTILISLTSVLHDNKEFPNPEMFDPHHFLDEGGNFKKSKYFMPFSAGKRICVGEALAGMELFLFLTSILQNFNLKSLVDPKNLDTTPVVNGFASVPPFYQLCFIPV
T2 sequence (P11712 whole entry): as above

| Compound | activity (CYP2C9 [1]) | activity (Cytochrome P450 2C9 [2]) | also measured |
| --- | --- | --- | --- |
| O=C(c1ccc(F)cc1)c1cnc2sccn12 | – | – | inhibition at 100 µM (CYP2C9 [3]): 50% |
| CN1C(=O)N(c2ccc(Cl)c(Cl)c2)C(=N)C1=S | – | – | inhibition at 100 µM (CYP2C9 [3]): 50% |
| Cc1cccc(C(=O)[C@@H](O)c2cccc(C)n2)n1 | 46% | – | – |
| Cn1c(=O)[nH]c(=O)c2ncn(CC(=O)c3ccc(F)cc3)c21 | 7.7% | – | – |
| [O-][S+](c1ccccc1)c1ccccc1 | 3.5% | – | – |
| Cc1ccc([C@@H]2NC(=O)c3ccccc3N2)cc1 | 6.6% | – | – |
| Nc1cc(N)c(N)cc1N | – | – | inhibition at 1 µM (CYP2C9 [4]): 50% |
| Cn1c(=O)c2c(ncn2CN2CCCC2)n(C)c1=O | 3% | – | – |
| O=S(=O)(c1ccc(O)cc1)c1ccc(O)cc1 | 95% | – | – |
| O=S(=O)(c1ccccc1)c1ccccc1 [(PHENYLSULFONYL)BENZENE] | 40% | – | – |
| Nc1ccc(S(=O)(=O)c2ccc(N)cc2)cc1 [DAPSONE] | – | – | activity (Cytochrome P450 2C9 [5]): 95% and 64.1% |
| c1ccc2c(c1)sc1ccccc12 [DIBENZOTHIOPHENE] | – | -10.6% | – |

Further lines, with some results ahead:

| activity (CYP2C9 [1]) | activity (Cytochrome P450 2C9 [2]) | Compound | also measured |
| --- | --- | --- | --- |
| 8% | – | CC(=O)Oc1ccc(S(=O)(=O)c2ccc(OC(C)=O)cc2)cc1 | – |
| 50.6% | – | Cc1ccc(S(=O)(=O)c2ccc(C)cc2)cc1 | – |
| – | -5% | O=C(O)c1ccc(S(=O)(=O)c2ccc(C(=O)O)cc2)cc1 | – |
| 4.4% | – | NCC(=O)Nc1ccc2ccccc2c1 | – |
| – | -10.6% | Nc1ccc(S(=O)(=O)c2ccc([N+](=O)[O-])cc2)cc1 | – |
| – | -25% | COc1ccc(S(=O)(=O)c2ccc(OC)cc2)cc1 | – |
| – | -17.1% | Nc1ccc(S(=O)(=O)Nc2ncccn2)cc1 [SULFADIAZINE] | – |
| – | -18.8% | Cc1cc(C)nc(NS(=O)(=O)c2ccc(N)cc2)n1 [SULFAMETHAZINE] | – |
